Experimental data taken from publication PMC6391190 (Pharmacological research, 2019).
Where “and” joins values, the source holds several entries; their conditions need not be identical. Equal values may be shown once. Entries after “also recorded” stand apart in the source; their conditions may differ.

Legend:
[1] = test system: BCRP; test: qPCR of BCRP mRNA in BeWo trophoblast cells; type: cell-based, human; conditions: for reversal of the effects of AEA on BCRP: SB366791 1 μM, GW6471 5 μM, GW9662 5 μM, PD98059; for inhibition of AEA-mediated down-regulation of BCRP mRNA: 0.1 μM, co-treatment with AEA 10 μM
[2] = test system: BCRP; test: Zearalenone transport with HPLC measurement in BeWo cells; type: cell-based, human; conditions: for percent efflux of zearalenone: BeWo
[3] = test system: BCRP; test: Hoechst 33342 transport; type: cell-based, human
[4] = test system: BeWo cells; conditions: for effect alone on BeWo cell viability: AEA 10 μM or Ko143 1 μM alone, data not shown
[5] = test system: BCRP; test: BODIPY-glyburide Transwell transport across BeWo monolayers; type: cell-based, human; conditions: for reduction of transepithelial transport of BODIPY-glyburide: after 2 h
[6] = test system: BeWo cells
[7] = test system: intracellular cAMP; test: Measurement of intracellular cAMP; type: cell-based, human; conditions: 1 h, BeWo
[8] = test system: CREB; test: Western blot of CREB phosphorylation in BeWo cells; type: cell-based, human; conditions: 1 h
[9] = test system: BCRP promoter; test: ChIP of p-CREB binding to the BCRP promoter in BeWo cells; type: cell-based, human; conditions: 1 h
[10] = test system: BCRP; test: qPCR of BCRP mRNA in human term placental explants; type: cell-based; conditions: AEA 1 μM, 24 h
Method in brief: (§1)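 Term placental explants were cultured 24 h with AEA (1 μM, 0.05% ethanol final), replenished after 12 h. Explants were snap-frozen and homogenized in RNAzol (bead homogenizer, 4 min, 40 Hz). Reverse transcription used 1000 ng RNA with random primers and MultiScribe (25°C 10 min, 37°C 120 min, 85°C 5 min), then qPCR. Values are means of 3 placentas (3-6 samples each) ± SE.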

[11] = test system: syncytialization-related genes (hCGα, syncytin-1, syncytin-2); test: qPCR of syncytialization-related genes in human term placental explants; type: cell-based
Method in brief: as §1

[12] = test system: BCRP; test: Western blot of BCRP protein in human term placental explants; type: cell-based; conditions: AEA 1 μM, 24 h, densitometry
[13] = test system: syncytialization markers (hCGβ, syncytin-2, syncytin-1, hCGα); test: qPCR of syncytialization markers in BeWo trophoblast cells; type: cell-based, human
Method in brief: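 BeWo cells took AEA (ethanol vehicle) either at 10 μM over a time course (including 18, 24 and 48 h, with time-matched vehicle controls) or at 0.01-10 μM for 24 h. Cells were scraped into RNAzol and homogenized. Reverse transcription used 1000 ng RNA with random primers (25°C 10 min, 37°C 120 min, 85°C 5 min), followed by qPCR; mean ± SE, n = 4.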

[14] = test system: BCRP; test: Western blot of BCRP protein in BeWo cells; type: cell-based, human; conditions: AEA 10 μM, 24 h
Method in brief: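 BeWo cells exposed 24 h to AEA (10 μM) or vehicle; AEA was dissolved in ethanol. Cells were lysed in 20 mM Tris-HCl, 150 mM NaCl, 5 mM EDTA, 1% Triton X-100 with protease inhibitor cocktail. Western blotting detected BCRP at 72 kDa, with β-actin (42 kDa) as the loading control. Densitometry was performed.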

[15] = test system: human placental explants; test: Morphology of placental explants; type: cell-based; conditions: anandamide treatment; data not shown
[16] = cited from earlier work
[17] = forskolin 50 μM, 24h, data not shown
[18] = AEA 1 μM, 24 h, human term placental explants

For `COc1cccc(-c2cc(=O)c3ccccc3o2)c1N` [PD98059], the “reversal of the effects of AEA on BCRP” value ([1]; BeWo, data not shown) was “none of these chemicals reversed the effects of AEA”.

For `C[C@H]1CCCC(=O)CCC/C=C/c2cc(O)cc(O)c2C(=O)O1` [ZLN, zearalenone], the “percent efflux of accumulated zearalenone” value ([2]; vehicle-treated BeWo cells, zearalenone 50 μM) was 71%.

In the case of `Nc1ncnc2c1nc(Br)n2[C@@H]1O[C@@H]2COP(=O)(O)O[C@H]2[C@H]1O` [8-Br-cAMP], the “attenuation of AEA down-regulation of BCRP expression and efflux activity” value ([1]; 8-Br-cAMP 1 mM, 24 h with AEA 10 μM, 24 h, BeWo) is reported as “abrogated; also recorded: completely attenuated”, the “prevention of AEA lowering of Hoechst 33342 efflux” value ([3]; 8-Br-cAMP 1 mM with AEA 10 μM, 24 h, BeWo) is reported as “completely prevented” and the “effect itself on Hoechst 33342 transport” value ([3]; 8-Br-cAMP 1 mM, 24 h, BeWo) is reported as “no effect”.

In the case of `COc1ccc(C(=O)c2c(C)n(CCN3CCOCC3)c3cc(I)ccc23)cc1` [AM630], the “inhibition of AEA-mediated down-regulation of BCRP mRNA” value ([1]; 24 h, BeWo) is reported as “abrogated; also recorded: completely inhibited”.

With `CCOc1ccc(-c2nc3ccc(-c4nc5ccc(N6CCN(C)CC6)cc5[nH]4)cc3[nH]2)cc1` [Hoechst 33342] the “percent efflux of Hoechst 33342 taken up” value ([3]; vehicle-treated/control BeWo cells, Hoechst 33342 5 μM) was 35% and 33%.

With `COc1cc(CNC(=O)CCCC/C=C/C(C)C)ccc1O` [Capsaicin] the “effect on BCRP expression” value ([1]; capsaicin 1 μM, 24 h, BeWo, data not shown) was “no effect”.

In the case of `CCC(=O)NC[C@H](Cc1ccc(OCCc2nc(-c3ccccc3)oc2C)cc1)N/C(C)=C\C(=O)c1ccc(C(F)(F)F)cc1` [GW6471], the “reversal of the effects of AEA on BCRP” value ([1]; BeWo, data not shown) is reported as “none of these chemicals reversed the effects of AEA”.

With `C[C@H]1CCC[C@H](O)CCCCCc2cc(O)cc(O)c2C(=O)O1` [α-ZRN, α-zearalanol] the “LC50 values, AEA” value ([4]; human) was 27.4 ± 9.1 µM and the “LC50 values, Ko143” value ([4]; human) was 36.0 ± 10.1 µM.

For Lucifer yellow, the “percent of Lucifer yellow rejection” value ([5]; Lucifer yellow 20 μM, BeWo monolayer integrity) was 95.3 ± 3.7%.

With `COc1cccc(NC(=O)/C=C/c2ccc(Cl)cc2)c1` [SB366791] the “reversal of the effects of AEA on BCRP” value ([1]; BeWo, data not shown) was “none of these chemicals reversed the effects of AEA”.

For `Cc1c(C(=O)NN2CCCCC2)nn(-c2ccc(Cl)cc2Cl)c1-c1ccc(Cl)cc1` [rimonabant], the “inhibition of AEA-mediated down-regulation of BCRP mRNA” value ([1]; 24 h, BeWo) was “only partially inhibited”.

In the case of `O=C(Nc1ccccc1)c1cc([N+](=O)[O-])ccc1Cl` [GW9662], the “reversal of the effects of AEA on BCRP” value ([1]; BeWo, data not shown) is reported as “none of these chemicals reversed the effects of AEA”.

With `COc1ccc2c3c([nH]c2c1)[C@H](CC(C)C)N1C(=O)[C@H](CCC(=O)OC(C)(C)C)NC(=O)[C@@H]1C3` [Ko143] the “BCRP efflux activity (percent efflux of Hoechst 33342)” value ([3]; Ko143 1 μM present during assay, BeWo) was 8%, the “percent efflux of zearalenone” value ([2]; Ko143 1 μM) was 49% and the “reduction of transepithelial transport of BODIPY-glyburide” value ([5]; Ko143 1 μM, present during assay) was 32%. For the same compound, the “effect on AEA retention” value ([6]; Ko143 1 μM, 3H-AEA 100 nM, BeWo) was “had no impact” and the “effect alone on BeWo cell viability” value [4] was “Neither Ko143 nor AEA alone affected”.

In the case of `C=C[C@@]1(C)CC(=O)[C@]2(O)[C@@]3(C)[C@@H](O)CCC(C)(C)[C@@H]3[C@H](O)[C@H](OC(C)=O)[C@@]2(C)O1` [forskolin], the “inhibition of AEA-mediated reduction of BCRP transcription” value [1, 17] is reported as “partially inhibited”, the “effect on AEA-mediated reduction of Hoechst 33342 efflux” value [3, 17] is reported as “had no effect” and the “intracellular levels of cAMP” value ([7]; forskolin 50 μM) is reported as 12,800 pmol/mg protein. The CREB phosphorylation ([8]; forskolin 50 μM) was “consistently increased” and the “reduction in p-CREB binding to the BCRP promoter” value ([9]; co-treatment with AEA 10 μM and forskolin 50 μM) was 12%.

For `CCCCC/C=C\C/C=C\C/C=C\C/C=C\CCCC(=O)NCCO` [AEA, anandamide], the “reduction of BCRP mRNA expression” value [10] was 46%, the “reduction of hCGα mRNA expression” value [11, 18] was 48% and the “reduction of syncytin-1 mRNA expression” value [11, 18] was 25%. The “syncytin-2 mRNA expression” value ([11]; AEA treatment of placental explants, data not shown) was “unchanged”, the “down-regulation of BCRP protein” value [12] was 30% and the “lowering of hCGβ mRNA expression” value ([13]; AEA 0.01 μM, 24 h, BeWo) was 71%. The “lowering of syncytin-2 mRNA expression” value ([13]; AEA 1 μM, 24 h, BeWo) was 40%, the “decrease of hCGβ mRNA expression” value ([13]; AEA 10 μM, 18 and 24 h, BeWo) was 40-50% and the “decrease of syncytin-2 mRNA expression” value ([13]; AEA 10 μM, 18 and 24 h, BeWo) was 40-50%. The “expression of syncytin-1 or hCGα mRNAs” value ([13]; BeWo cells, data not shown) was “did not alter”, the “time of maximal reduction of BCRP mRNA” value ([1]; AEA 10 μM, BeWo, return to control levels by 48 h) was 24 h and the “lowest concentration at which repression of BCRP was observed” value ([1]; BeWo cells) was 10 nM. The “decrease of BCRP mRNA expression” value ([1]; all AEA concentrations between 0.01 μM and 10 μM, 24 h, BeWo) was 30-50%, the BCRP protein expression [14] was “reduced protein expression” and the “effect on ability of BeWo cells to efflux Hoechst 33342” value ([3]; AEA 10 μM present during uptake and efflux phase (untreated cells)) was “did not impact”. The “BCRP efflux activity (percent efflux of Hoechst 33342)” value ([3]; AEA 10 μM, 24 h pre-treatment, BeWo) was 15%, the “percent efflux of zearalenone” value ([2]; AEA 10 μM, 24 h) was 33% and the “reduction of transepithelial transport of BODIPY-glyburide” value ([5]; AEA 10 μM, 24 h) was 20%. The “basal intracellular levels of cAMP” value ([7]; AEA 10 μM, control 34.8) was 12.4 pmol/mg protein, the “intracellular levels of cAMP” value ([7]; forskolin 50 μM + AEA 10 μM) was 8,250 pmol/mg protein and the “forskolin-induced phosphorylation of CREB” value ([8]; AEA 10 μM co-treated with forskolin 50 μM) was “completely inhibited; also recorded: abolished”. For the same compound, the “p-CREB relative to total CREB protein” value ([8]; AEA 10 μM) was “no p-CREB was detected”, the “decrease of p-CREB binding to the BCRP promoter” value ([9]; AEA 10 μM) was 68% and the “changes to the morphology of the explants” value [15] was “did not induce any visible changes”. The “reduction in the intracellular concentration of AEA” value ([6]; human, 30 min, 100 nM) was 44%, the “effect alone on BeWo cell viability” value [4] was “Neither Ko143 nor AEA alone affected” and the half-life in vivo [16] was under 5 min.
